# Laboratory results from ChEMBL document CHEMBL4118021, “Studies of TAK1-centered polypharmacology with novel covalent TAK1 inhibitors” (Bioorg Med Chem, 2017).
# Legend:
# Assay type in all cases: cell-based
# [1] = target: T1, Serine/threonine-protein kinase LATS2 (Homo sapiens) (UniProt Q9NRM7); assay: Inhibition of LATS2 in human SKCO1 cells at 1 uM after 4 hrs using biotin labeled DIKPDNILIDLDGHIK probe by mass-spectrometric analysis relative to control
# T1 sequence (whole entry): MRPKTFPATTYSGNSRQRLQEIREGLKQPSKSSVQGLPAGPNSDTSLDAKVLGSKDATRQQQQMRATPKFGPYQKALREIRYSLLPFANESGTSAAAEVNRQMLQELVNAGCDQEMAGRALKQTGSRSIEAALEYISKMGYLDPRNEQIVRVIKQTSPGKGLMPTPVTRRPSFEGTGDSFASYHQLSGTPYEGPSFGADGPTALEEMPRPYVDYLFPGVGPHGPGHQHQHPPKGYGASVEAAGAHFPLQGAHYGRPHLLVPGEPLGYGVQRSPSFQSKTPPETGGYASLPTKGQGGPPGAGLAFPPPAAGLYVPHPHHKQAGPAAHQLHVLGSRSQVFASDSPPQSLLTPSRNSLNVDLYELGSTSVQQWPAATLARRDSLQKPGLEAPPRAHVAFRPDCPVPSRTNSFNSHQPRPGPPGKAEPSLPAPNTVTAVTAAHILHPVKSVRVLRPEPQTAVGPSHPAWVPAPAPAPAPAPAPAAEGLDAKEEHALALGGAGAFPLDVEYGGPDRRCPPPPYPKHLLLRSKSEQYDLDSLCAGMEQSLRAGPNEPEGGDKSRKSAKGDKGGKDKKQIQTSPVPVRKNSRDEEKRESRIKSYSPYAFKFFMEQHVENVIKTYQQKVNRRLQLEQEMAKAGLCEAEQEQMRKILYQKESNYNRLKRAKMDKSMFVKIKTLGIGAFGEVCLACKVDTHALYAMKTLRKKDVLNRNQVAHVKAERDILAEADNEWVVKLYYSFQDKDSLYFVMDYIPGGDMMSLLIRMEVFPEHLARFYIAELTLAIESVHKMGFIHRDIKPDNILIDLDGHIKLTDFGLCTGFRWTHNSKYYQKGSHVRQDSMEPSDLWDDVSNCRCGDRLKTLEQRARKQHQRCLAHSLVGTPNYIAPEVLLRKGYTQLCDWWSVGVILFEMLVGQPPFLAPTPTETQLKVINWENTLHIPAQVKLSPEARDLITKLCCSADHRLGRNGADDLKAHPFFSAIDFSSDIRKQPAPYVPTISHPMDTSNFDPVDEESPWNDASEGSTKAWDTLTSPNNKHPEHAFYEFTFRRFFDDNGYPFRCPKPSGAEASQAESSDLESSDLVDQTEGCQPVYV
# [2] = target: Serine/threonine-protein kinase tousled-like 2 (Homo sapiens) (UniProt Q86UE8); assay: Inhibition of TLK2 in human SKCO1 cells at 1 uM after 4 hrs using biotin labeled YLNEIKPPIIHYDLKPGNILLVNGTACEIK probe by mass-spectrometric analysis relative to control
# Chain of Serine/threonine-protein kinase tousled-like 2 (Homo sapiens) (Q86UE8 whole entry, looked up): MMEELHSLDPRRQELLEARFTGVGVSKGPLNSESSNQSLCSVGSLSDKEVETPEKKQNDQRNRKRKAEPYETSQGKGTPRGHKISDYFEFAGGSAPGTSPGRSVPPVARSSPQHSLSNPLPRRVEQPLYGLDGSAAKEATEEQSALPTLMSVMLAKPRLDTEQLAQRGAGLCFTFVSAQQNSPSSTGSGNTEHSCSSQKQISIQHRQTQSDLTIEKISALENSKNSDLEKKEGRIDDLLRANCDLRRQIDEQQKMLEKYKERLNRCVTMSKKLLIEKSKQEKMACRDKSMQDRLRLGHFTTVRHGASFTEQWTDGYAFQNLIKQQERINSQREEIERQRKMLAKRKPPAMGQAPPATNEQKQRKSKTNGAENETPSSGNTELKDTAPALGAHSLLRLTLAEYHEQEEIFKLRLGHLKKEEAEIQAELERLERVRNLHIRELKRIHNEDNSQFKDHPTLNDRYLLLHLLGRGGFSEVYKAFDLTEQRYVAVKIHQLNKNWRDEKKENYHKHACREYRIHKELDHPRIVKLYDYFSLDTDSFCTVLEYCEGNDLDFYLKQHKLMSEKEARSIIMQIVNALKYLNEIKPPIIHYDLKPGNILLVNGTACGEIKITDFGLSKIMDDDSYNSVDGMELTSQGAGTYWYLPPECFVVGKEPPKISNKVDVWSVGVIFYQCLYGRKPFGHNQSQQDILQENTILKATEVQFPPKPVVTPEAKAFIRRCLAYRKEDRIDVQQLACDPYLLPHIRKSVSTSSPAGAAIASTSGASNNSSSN
# Procedure, shortened: (§1)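 Live SK-CO-1 cells exposed to compound at 1 μM or DMSO for 4 h (KiNativ). Lysates then labeled with lysine-reactive ATP/ADP-biotin probe, and probe-labeled kinase peptides quantified by mass spectrometry. Percent inhibition of probe-dependent recovery calculated relative to DMSO-treated cells.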
# [3] = target: Interferon-induced, double-stranded RNA-activated protein kinase (Homo sapiens) (UniProt P19525); assay: Inhibition of PKR in human SKCO1 cells at 1 uM after 4 hrs using biotin labeled DLKPSNIFLVDTK probe by mass-spectrometric analysis relative to control; procedure, shortened: as §1
# Chain of Interferon-induced, double-stranded RNA-activated protein kinase (Homo sapiens) (P19525 whole entry): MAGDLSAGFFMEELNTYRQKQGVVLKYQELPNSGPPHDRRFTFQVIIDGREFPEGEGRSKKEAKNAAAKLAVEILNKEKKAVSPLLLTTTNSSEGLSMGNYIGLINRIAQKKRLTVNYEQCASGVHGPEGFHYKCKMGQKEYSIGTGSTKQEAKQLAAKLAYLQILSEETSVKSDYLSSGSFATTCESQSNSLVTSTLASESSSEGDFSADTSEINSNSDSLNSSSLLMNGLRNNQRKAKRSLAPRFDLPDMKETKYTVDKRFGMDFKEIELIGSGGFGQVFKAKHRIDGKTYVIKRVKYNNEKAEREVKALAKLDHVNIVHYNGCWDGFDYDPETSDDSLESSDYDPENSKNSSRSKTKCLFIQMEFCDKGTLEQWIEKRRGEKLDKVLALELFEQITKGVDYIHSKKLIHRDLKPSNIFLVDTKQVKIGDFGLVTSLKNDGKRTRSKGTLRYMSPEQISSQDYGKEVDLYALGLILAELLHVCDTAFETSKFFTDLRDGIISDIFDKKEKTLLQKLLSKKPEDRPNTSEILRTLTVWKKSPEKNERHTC
# [4] = target: T2, EKC/KEOPS complex subunit TP53RK (Homo sapiens) (UniProt Q96S44); assay: Inhibition of PRPK in human SKCO1 cells at 1 uM after 4 hrs using biotin labeled FLSGLELVKQGAEAR probe by mass-spectrometric analysis relative to control; procedure, shortened: as §1
# T2 sequence (whole entry): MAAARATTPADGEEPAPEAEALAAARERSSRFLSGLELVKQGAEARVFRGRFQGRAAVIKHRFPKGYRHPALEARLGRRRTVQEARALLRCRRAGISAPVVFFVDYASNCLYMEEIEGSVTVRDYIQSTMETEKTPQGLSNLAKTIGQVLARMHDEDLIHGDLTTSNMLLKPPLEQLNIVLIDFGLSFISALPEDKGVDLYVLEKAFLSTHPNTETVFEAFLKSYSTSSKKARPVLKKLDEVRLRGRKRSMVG
# [5] = target: Cyclin-dependent kinase 18 (Homo sapiens) (UniProt Q07002); assay: Inhibition of PCTAIRE3 in human SKCO1 cells at 1 uM after 4 hrs using biotin labeled DLKPQNLLINER probe by mass-spectrometric analysis relative to control; procedure, shortened: as §1
# Chain of Cyclin-dependent kinase 18 (Homo sapiens) (Q07002 whole entry): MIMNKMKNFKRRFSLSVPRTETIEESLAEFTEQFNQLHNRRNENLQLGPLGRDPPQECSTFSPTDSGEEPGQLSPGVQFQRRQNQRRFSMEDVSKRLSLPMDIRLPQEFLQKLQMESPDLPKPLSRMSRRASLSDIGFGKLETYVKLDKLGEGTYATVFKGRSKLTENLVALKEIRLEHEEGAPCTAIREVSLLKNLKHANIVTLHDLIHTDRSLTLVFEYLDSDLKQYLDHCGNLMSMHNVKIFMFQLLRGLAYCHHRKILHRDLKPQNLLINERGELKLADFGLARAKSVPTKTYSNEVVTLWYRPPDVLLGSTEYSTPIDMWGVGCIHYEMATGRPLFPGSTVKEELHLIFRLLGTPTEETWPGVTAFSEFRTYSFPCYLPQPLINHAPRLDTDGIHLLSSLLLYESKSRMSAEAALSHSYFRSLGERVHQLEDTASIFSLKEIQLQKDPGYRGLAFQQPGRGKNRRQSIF
# [6] = target: T3, Mitogen-activated protein kinase kinase kinase kinase 3 (Homo sapiens) (UniProt Q8IVH8); assay: Inhibition of KHS2 in human SKCO1 cells at 1 uM after 4 hrs using biotin labeled NVNTGELAAIKVIK probe by mass-spectrometric analysis relative to control
# T3 sequence (whole entry): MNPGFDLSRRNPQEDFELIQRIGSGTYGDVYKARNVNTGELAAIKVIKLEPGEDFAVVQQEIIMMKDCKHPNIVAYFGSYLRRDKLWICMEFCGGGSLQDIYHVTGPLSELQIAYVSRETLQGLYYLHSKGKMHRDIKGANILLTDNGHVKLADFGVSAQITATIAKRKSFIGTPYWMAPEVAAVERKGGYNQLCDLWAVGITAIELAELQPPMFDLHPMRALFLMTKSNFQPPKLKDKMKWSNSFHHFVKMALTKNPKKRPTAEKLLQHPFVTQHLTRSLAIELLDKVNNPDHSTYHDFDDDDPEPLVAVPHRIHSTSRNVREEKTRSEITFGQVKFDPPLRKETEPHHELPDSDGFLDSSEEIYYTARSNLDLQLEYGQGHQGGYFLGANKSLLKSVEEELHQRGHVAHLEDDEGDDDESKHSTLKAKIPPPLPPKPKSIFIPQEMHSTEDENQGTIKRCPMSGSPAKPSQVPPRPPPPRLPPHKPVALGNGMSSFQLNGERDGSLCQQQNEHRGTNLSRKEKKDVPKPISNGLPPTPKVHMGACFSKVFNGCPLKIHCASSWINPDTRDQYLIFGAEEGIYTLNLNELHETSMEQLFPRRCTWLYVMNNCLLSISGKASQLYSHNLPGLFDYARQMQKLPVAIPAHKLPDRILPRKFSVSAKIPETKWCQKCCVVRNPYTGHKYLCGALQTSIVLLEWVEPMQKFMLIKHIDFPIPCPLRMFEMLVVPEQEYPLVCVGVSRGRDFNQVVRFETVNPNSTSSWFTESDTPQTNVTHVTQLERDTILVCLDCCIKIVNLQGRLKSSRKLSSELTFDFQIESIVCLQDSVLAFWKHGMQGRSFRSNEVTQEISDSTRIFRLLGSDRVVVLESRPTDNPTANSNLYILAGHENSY
# [7] = target: Epidermal growth factor receptor (Homo sapiens) (UniProt P00533); assay: Inhibition of EGFR in human SKCO1 cells at 1 uM after 4 hrs using biotin labeled IPVAIKELR probe by mass-spectrometric analysis relative to control
# Chain of Epidermal growth factor receptor (Homo sapiens) (P00533 whole entry): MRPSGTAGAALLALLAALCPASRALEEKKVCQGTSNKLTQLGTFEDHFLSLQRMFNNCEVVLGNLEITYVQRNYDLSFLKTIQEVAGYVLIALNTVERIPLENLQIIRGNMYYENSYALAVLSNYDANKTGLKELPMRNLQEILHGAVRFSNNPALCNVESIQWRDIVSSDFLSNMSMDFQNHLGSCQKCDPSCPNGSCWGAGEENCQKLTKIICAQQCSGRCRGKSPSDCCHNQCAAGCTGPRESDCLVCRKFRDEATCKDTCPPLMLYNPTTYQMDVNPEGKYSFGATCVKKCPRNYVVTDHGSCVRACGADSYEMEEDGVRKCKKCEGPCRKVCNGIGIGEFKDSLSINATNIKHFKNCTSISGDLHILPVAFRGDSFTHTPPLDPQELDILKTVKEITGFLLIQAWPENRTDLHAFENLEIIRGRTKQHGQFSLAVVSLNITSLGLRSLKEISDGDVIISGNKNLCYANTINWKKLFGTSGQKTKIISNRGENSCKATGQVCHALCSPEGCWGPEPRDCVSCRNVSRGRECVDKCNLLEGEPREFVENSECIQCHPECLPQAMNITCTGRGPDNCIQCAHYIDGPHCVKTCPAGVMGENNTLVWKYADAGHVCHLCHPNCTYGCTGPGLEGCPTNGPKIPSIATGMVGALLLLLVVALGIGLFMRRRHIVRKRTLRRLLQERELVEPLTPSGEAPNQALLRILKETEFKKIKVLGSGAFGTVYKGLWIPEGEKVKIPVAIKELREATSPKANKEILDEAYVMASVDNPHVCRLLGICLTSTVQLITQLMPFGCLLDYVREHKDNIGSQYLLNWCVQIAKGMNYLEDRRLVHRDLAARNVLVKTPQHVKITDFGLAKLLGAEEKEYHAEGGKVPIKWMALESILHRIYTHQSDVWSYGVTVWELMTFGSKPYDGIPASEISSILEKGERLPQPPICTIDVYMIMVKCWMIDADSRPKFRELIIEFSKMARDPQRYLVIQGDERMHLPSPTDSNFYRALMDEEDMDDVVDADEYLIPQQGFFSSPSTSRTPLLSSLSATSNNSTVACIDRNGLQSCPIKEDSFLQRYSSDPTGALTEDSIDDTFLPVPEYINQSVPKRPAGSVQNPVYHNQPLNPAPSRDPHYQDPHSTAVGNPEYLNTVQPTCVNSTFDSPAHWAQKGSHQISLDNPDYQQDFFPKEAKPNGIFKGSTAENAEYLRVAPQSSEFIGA
SMILES,inhibition [1] [%],inhibition [2] [%],inhibition [3] [%],inhibition [4] [%],inhibition [5] [%],inhibition [6] [%],inhibition [7] [%]
COc1cc(O)c2c(c1)/C=C/C[C@H](O)[C@H](O)C(=O)/C=C\C[C@H](C)OC2=O,-0.3,-1.8,-6.6,46.7,-6.3,3.1,6.2
C=CC(=O)Nc1ccccc1Oc1nc(Nc2cnn(CCOC)c2)ncc1Cl,6.7,3.8,2.5,46.6,-5.9,-7.5,17.1
C=CC(=O)Nc1ccccc1Nc1nc(Nc2ccc(N3CCN(C)CC3)cc2)ncc1Cl,40.7,-2.7,2.6,42.1,-3.2,42.4,46.2
